Ba/F3 V617F tox: lowers viability of Ba/F3 cells expressing EpoR and JAK2V617F; ATP luminescence; inhibition, % at 5.6 µM; 220,000 tested, 1.1% active;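 active = inhibition above the campaign mean plus 3 SD over all tested compounds, cut at about 24% in these data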;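 also: cytokine-independent growth of Ba/F3 cells driven by EpoR plus mutant JAK2; 0% = DMSO-treated cells and 100% = JAK inhibitor I control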
APP transl inh: APP translation inhibition | 190,000 tested, 0.82% active | inhibition, % at 2 µM | SH-SY5Y APP 5'UTR-luciferase reporter, luminescence | AID 1285;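 active = inhibition above a set limit, derived from the sample mean plus 3 SD, cut at about 45% in these data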
IEC-6 tox: kills IEC-6 intestinal cells in KLF5 counter-screen; IEC-6 cytotoxicity, luminescence viability; inhibition, % at 5 µM; 290,000 tested, 0.78% active; AID 1825; in the data active = inhibition above about 22%;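 also: 0% = plate median of test compound wells and 100% = cytotoxic reference compound wells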
BaF3 tox: parental Ba/F3 viability inhibition as JAK2V617F counter-screen; inhibition, % at 5.6 µM; AID 1486; 220,000 tested, 1.1% active; CellTiter-Glo ATP luminescence;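 active = inhibition above a per-campaign cutoff, the mean inhibition of all tested compounds plus 3 SD, cut at about 27% in these data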;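 also: 0% = DMSO wells and 100% = JAK Inhibitor I control wells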
MT stabilizer: microtubule stabilizers in HeLa cells; AID 2205; 200,000 tested, 0.83% active; % tubulin-high responders, % at 10 µM; HeLa tubulin immunostaining HCS, 24 h; share of cells brighter than vehicle mean+2SD;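 active = plate Z-score above 3 for both tubulin-high and condensed-nucleus cell shares, with cell loss under 80%, at 10 µM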;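 also: anti alpha tubulin signal scored within the nucleus-defined area of each cell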
b-catenin transl: modulators of beta-catenin nuclear translocation; HeLa beta-catenin nuclear translocation, immunofluorescence imaging; nuclear translocation activity, % at 5 µM; 190,000 tested, 0.3% active;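 active = nuclear translocation activity above 50% at 5 µM, with a well cell count of 50 or more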;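 also: per-cell ratio of nuclear to cytoplasmic median beta-catenin stain intensity; plate controls were DMSO negative control for no effect and GSK-3 inhibitor IX positive control for full effect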
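assay system = human HeLa cells, endogenous beta-catenin | times = compound treatment 24 h, 37°C, 5% CO2 | detection = Anti-beta-catenin immunofluorescence on PFA-fixed, Triton-permeabilized cells, DAPI nuclei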
* hit, by the source's call; nt = no result shown. Rows were chosen to be rich in hits. Some 2.2% of all compounds tested hit in one or more screens of this group.

SMILES	Ba/F3 V617F tox	APP transl inh	IEC-6 tox	BaF3 tox	MT stabilizer	b-catenin transl
C/C(=N\NC(=O)c1c(Cl)c(C)nn1C)c1cccc(NC(=O)C2CCCC2)c1	nt	nt	3.3	nt	nt	nt
Cc1c(NC(=O)c2cc3nc(-c4ccc(Br)cc4)cc(C(F)(F)F)n3n2)c(=O)n(-c2ccccc2)n1C	1.6	11.6	3.4	93.6*	1.6	-2.5
Cc1cc[n+](C(C)C(=O)c2ccc(-c3ccccc3)cc2)cc1 (centres undefined)	81.0*	-0.2	-5.3	66.5*	1.8	0.1
COc1ccc(NC(=O)Cn2nnc(-c3ccccc3NC(=O)c3cccs3)n2)cc1	-3.1	-0.3	4.4	-2.6	19.2*	-0.7
CC(=O)Nc1cccc(NC(=O)Nc2cccc(Cl)c2C)c1	-1.2	0.8	-3.8	6.9	1.8	1.4
CCCn1c2ccc(C)cc2c2n[nH]c(=S)nc21	nt	nt	4.3	nt	nt	nt
CN1/C(=C\C=N\NC(=O)c2ccc(O)cc2)C(C)(C)c2ccccc21	36.5*	-0.6	3.3	42.3*	7.1	0.5
COc1ccc(OC)c(C2CC(=O)c3c([nH]c(C(=O)OCC4CCCO4)c3C)C2)c1 (centres undefined)	-1.2	2.5	0.4	3.4	30.5*	-1.8
CC1(C)CC(N2CCCC2)=CC(=[N+]2CCCC2)C1	79.2*	21.6	16.2	68.6*	2.6	0.6
CCn1c(N2CCN(S(=O)(=O)c3ccccc3)CC2)nc2ccccc21	nt	nt	-2.9	nt	nt	nt
CN(C)S(=O)(=O)c1cccc(CSCc2cccc(S(=O)(=O)N(C)C)c2)c1	nt	nt	8.6	nt	nt	nt
CSc1ccccc1NC(=O)CSCc1ccc(C)cc1	-0.4	9.8	0.3	2.0	30.5*	6.6
COc1ccc(Br)cc1CN(C)CC(O)COc1ccc(Br)cc1 (centres undefined)	nt	nt	2.6	nt	nt	nt
CCSc1nnc(NC(=O)c2ccccn2)s1	-2.7	-55.7	47.1*	7.9	3.0	nt
O=c1[nH]c2ccc(S(=O)(=O)N3CCN(c4ccc(F)cc4)CC3)cc2o1	-2.1	nt	-2.1	1.6	nt	-0.2
COc1cccc(N2C(=NC(=O)C3CCCO3)SC3CS(=O)(=O)CC32)c1 (centres undefined)	nt	nt	3.4	nt	nt	nt
COc1ccccc1N1CCN(C(=S)Nc2cccc(C)c2)CC1	-5.7	-16.3	6.7	2.9	8.7*	5.6
Cc1sc(NC(=O)CCCC(=O)O)c(C(N)=O)c1-c1ccccc1	-0.6	48.6*	-2.3	5.0	1.5	1.0
O=C(Nc1cccs1)Nc1c(F)c(F)cc(F)c1F	30.0*	-21.9	3.5	42.5*	3.3	-0.2
O=C(CN1CCN(c2ncccn2)CC1)N1CCCc2c1c(=O)oc1ccc(O)cc21	-3.5	72.0*	-3.0	-2.5	3.7	1.9
O=C(CSc1ccc(-c2ccccn2)nn1)Nc1ccc(F)c(F)c1	nt	nt	7.2	nt	nt	nt
C(#Cc1ccccc1)CN1CCCCC1	-3.8	5.4	2.2	1.4	1.7	-0.8
CC[n+]1c(/C=C(\C)OC)sc2ccccc21	-1.2	-8.2	1.4	9.2	2.8	0.2
COc1ccc(S(=O)(=O)Nc2ccc(S(=O)(=O)Nc3cc(C)nc(C)n3)cc2)cc1OC	nt	nt	-1.3	nt	nt	nt
Cc1ccc(C)c(NC(=O)c2cccc(Oc3ccc([N+](=O)[O-])cc3Cl)c2)c1	-2.1	-4.8	-8.1	5.8	8.1	62.3*
SMILES	Ba/F3 V617F tox	APP transl inh	IEC-6 tox	BaF3 tox	MT stabilizer	b-catenin transl
COc1ccc(-n2c(SC(C)C(=O)Nc3ncc(Cl)cc3Cl)nc3ccccc32)cc1 (centres undefined)	68.5*	25.1	66.5*	62.0*	17.7*	13.0
COc1ccc2[nH]c(=O)c(CN(Cc3ccco3)C(=O)c3ccccc3)cc2c1	2.1	13.9	-8.9	2.5	3.7	-7.2
COc1ccc(-n2cc(CN3CCCC3)c(-c3cccc(F)c3)n2)cc1	-1.6	-4.7	7.9	1.0	3.5	-0.3
COc1ccc(-n2nc(C(=O)NCC(=O)N3CCN(c4ccccc4)CC3)c3ccccc3c2=O)cc1OC	nt	nt	1.6	nt	nt	nt
COc1cccc(NC(=O)CSc2nc(O)c(C)c(=O)n2-c2ccc(C)cc2)c1	nt	nt	2.4	nt	nt	nt
COc1cc(C(=O)N2CCN(c3cc(Cl)ccc3Cl)CC2)cc(OC)c1OC	64.5*	-2.2	60.9*	62.6*	9.5	19.4
CCOc1ccc(NC(=O)C(C)C(Cc2ccc(C)cc2)C(=O)O)cc1 (centres undefined)	nt	nt	-2.1	nt	nt	nt
Cc1ccccc1Cn1ccc(=NCc2ccccc2)cc1	100.2*	2.5	15.3	79.0*	2.5	0.1
CC1CCCCN1C(=O)c1cc2ccccc2cc1O (centres undefined)	nt	nt	9.2	nt	nt	nt
Nc1ccc2nc3c(c(Cl)c2c1)CCCC3	17.3	nt	3.2	62.6*	nt	24.9
COc1cccc(Cn2c(NCc3ccco3)nc3c2c(=O)n(C)c(=O)n3C)c1	59.4*	-9.5	10.3	85.9*	3.6	-0.4
O=C(c1cccc([N+](=O)[O-])c1)N1CCN(c2cccc(Cl)c2)CC1	0.8	2.6	7.7	5.9	26.7*	14.4
CCOC(=O)c1c(-c2ccccc2)oc2ccc(OCC(O)CN(C)C)cc12 (centres undefined)	nt	nt	-0.3	nt	nt	nt
CCc1ccc(Nc2cc(=O)n(C3CCCCC3)c(=O)[nH]2)cc1	-1.7	-20.1	-14.0	2.2	3.1	nt
Cc1ccc(NC(=O)Cn2nnc(-c3ccccc3NC(=O)c3cccs3)n2)cc1	0.2	-13.9	7.0	4.9	21.0*	58.1*
COc1ccc(-c2oc3ccccc3c2C(=O)OCc2ccccc2)cc1	nt	nt	2.2	nt	nt	nt
COc1ccc(CNc2ncc(-c3ccc(Cl)cc3)n2C)c(OC)c1OC	nt	nt	2.3	nt	nt	nt
CCCn1c2c(c(=N)c3c1CCC3)CCC2	46.4*	nt	-1.4	54.4*	nt	0.0
COC(=O)c1cc(Br)ccc1NC(=O)Nc1ccc(C)cc1	3.5	8.6	0.7	34.4*	1.7	nt
COC(=O)c1cc(Cl)c(NC(=O)C(C)C)cc1OC	0.0	-19.4	-8.4	4.4	1.6	0.2
C[N+](C)(CC#Cc1ccccc1)CC(=O)c1ccccc1	-0.9	-16.5	-2.2	10.6	2.4	-0.5
C/C(=N\Nc1cccc(C(F)(F)F)c1)c1ccc(O)cc1	-3.6	3.1	2.3	2.3	4.6	0.6
Brc1ccc2c(c1)C(C1=NCCN1)c1ccccc1CS2 (centres undefined)	73.7*	93.5*	67.1*	66.2*	23.6	50.7*
COc1ccc(-c2n(Cc3ccccc3)c3ccccc3[n+]2Cc2ccccc2)cc1	96.0*	-13.3	11.3	74.5*	10.9*	-0.4
CCCn1c(NCc2ccccc2NS(=O)(=O)c2ccc(C)cc2)nc2ccccc21	-4.4	0.7	3.7	2.2	21.2*	-3.2
Cc1nc(-c2ccc(S(=O)(=O)Nc3ccc(Br)cc3F)cc2)co1	nt	nt	-8.6	nt	nt	nt
CC(=O)n1c(Cl)c(NC(=O)CCl)c2ccccc21	3.4	74.9*	0.2	4.0	5.9	1.5
O=[N+]([O-])c1ccc(/C=N/N=C/c2ccc([N+](=O)[O-])o2)o1	3.4	94.0*	4.6	-1.7	3.4	3.5
CC1=CC(=C2C(=O)c3ccccc3C2=O)C=C(C)O1	-1.2	-11.3	-0.9	2.7	6.3	-1.8
